The text below walks through data of ChEMBL document CHEMBL3632531, “Cafestol, a Bioactive Substance in Coffee, Stimulates Insulin Secretion and Increases Glucose Uptake in Muscle Cells: Studies in Vitro” (2015).

Structures are written as SMILES. Calls of active or inactive are those of the source. The calls are words filed in the database; no cut-off is given here.

Test [1] in a line: Increase in glucose-stimulated insulin secretion in rat INS-1E cells at 10^-10 M after 60 mins in presence of 16.7 mM glucose. Format: functional. The method, boiled down: (§1)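 INS-1E cells were pre-cultured 72 h, then preincubated 15 min in M-KRB (pH 7.4, 1% BSA). They were exposed for 60 min at 37 °C to test agent diluted from a 10−3 M DMSO stock to final 10−12–10−6 M in M-KRB with 16.7 mM glucose, with DMSO equalized across solutions. Insulin in the supernatant was measured by RIA (anti-insulin antibody, 125I-insulin tracer, rat insulin standard), and cell protein by Bradford. Mean ± SEM is reported against the 16.7 mM glucose control.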

Test [2] can be described thus: Increase in glucose-stimulated insulin secretion in rat INS-1E cells at 10^-8 M after 60 mins in presence of 16.7 mM glucose. The class given is functional. In short, it runs like this: as §1
A short description of test [3]: (§2) Increase in glucose-stimulated insulin secretion in rat INS-1E cells at 1 uM after 60 mins in presence of 16.7 mM glucose. Format: functional. In short, it runs like this:
as §1

Test [4] in a line: Increase in glucose-stimulated insulin secretion in rat INS-1E cells at 10^-8 M after 72 hrs in presence of 16.7 mM glucose. The class given is functional. In short, it runs like this: (§3)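 INS-1E cells were seeded and grown 72 h at 37 °C in growth medium containing test agent at final 10−12, 10−10 or 10−8 M, with DMSO equalized. After a 15 min preincubation in M-KRB, cells were stimulated 60 min with M-KRB at 3.3 or 16.7 mM glucose. Supernatant insulin was measured by RIA. Mean ± SEM is compared with the control at the matching glucose level.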

A short description of test [5]: Increase in glucose-stimulated insulin secretion in rat INS-1E cells at 10^-10 M after 72 hrs in presence of 16.7 mM glucose. Format: functional. In short, it runs like this: as §3
Test [6] is described as follows: Increase in glucose-stimulated insulin secretion in rat INS-1E cells at 10^-8 M after 72 hrs in presence of 3.3 mM glucose. Format: functional. The method, boiled down:
as §3

Test [7] can be described thus: Increase in deoxy-D-glucose 2-[1.2-3H(N)] uptake in human Skeletal muscle cells at 10^-8 M after 72 hrs by scintillation counter relative to control. The class given is functional. The method, boiled down:
(§4)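 Differentiated human skeletal muscle cells (2 weeks in differentiation medium, until multinucleated syncytia were visible) were exposed for 72 h to test agent at 10−8 to 10−12 M. Cells were then given a 15 min pulse at 37 °C in modified KRB with 0.1% BSA, 0.1 mM glucose, tritiated deoxy-D-glucose and 100 nM insulin. Uptake was stopped with washes in 50 mM glucose, cells were lysed in NaOH, and counts per min were read by scintillation and compared with untreated control.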

For a further test, the species on record is Homo sapiens. As to the kind of experiment: Effect on deoxy-D-glucose 2-[1.2-3H(N)] uptake in human Skeletal muscle cells at 10^-12 to 10^-10 M after 72 hrs by scintillation counter. The class given is functional. The method, boiled down: as §4
A short description of test [8]: Decrease in glucose-stimulated insulin secretion in rat INS-1E cells at 10^-12 M after 72 hrs in presence of 3.3 mM glucose. On the set-up: scale not given: the % may be the effect or the level left.
The test system of a further test is INS-1E. The description is as §2. Format: functional. The method, boiled down: as §1

Regarding `C[C@@]12CCc3occc3[C@H]1CC[C@@]13C[C@@H](CC[C@H]12)[C@@](O)(CO)C3` [CAFESTOL], the Activity in test [1] worked out at 12%; in test [2] it was 12%; in [3], 16%; in [4] it was 34%; in test [5] it was 68%; in test [6], 27%. For the same molecule, the Activity in [7] turned out to be 8%; in test [8], 15%. The result in the test filed under Homo sapiens was inactive.
With `O=C(/C=C/c1ccc(O)c(O)c1)O[C@@H]1C[C@](O)(C(=O)O)C[C@@H](O)[C@H]1O`, the result in the test on INS-1E was Active.
In turn, `CN(CCOc1ccc(CC2SC(=O)NC2=O)cc1)c1ccccn1` (stereo not given) [ROSIGLITAZONE] gave an Activity in [7] of 7%.
In the case of `O=C(O)/C=C/c1ccc(O)c(O)c1` [CAFFEIC ACID], the Activity in [1] is listed as 9%; in test [2], 18%; in test [3], 9%; in test [4] it was 16%.
